From article PMC5968455 (Cancer cell, 2016)

Tests used:
[1] = test system: patient-derived GBM neural stem cells (GNS); experiment: Proliferation assay, dose-response series; type: cell-based, human; conditions: for selectivity toward GNS and NS compared with fibroblasts: IC50 of BJ/IC50 of any NS or GNS with the lowest IC50, dose series 0.39–50 µM; for IC50: read-out: potency (IC50) toward GNS, panel of six GNS lines
DRD4 receptor = target: T1, DRD4 receptor (Homo sapiens, UniProt P21917); experiment: Block of forskolin-induced cAMP response by DRD4 agonist; type: cell-based; conditions: G362 cells, pretreatment 30 µM, then forskolin 30 µM
T1 sequence (P21917 1-419): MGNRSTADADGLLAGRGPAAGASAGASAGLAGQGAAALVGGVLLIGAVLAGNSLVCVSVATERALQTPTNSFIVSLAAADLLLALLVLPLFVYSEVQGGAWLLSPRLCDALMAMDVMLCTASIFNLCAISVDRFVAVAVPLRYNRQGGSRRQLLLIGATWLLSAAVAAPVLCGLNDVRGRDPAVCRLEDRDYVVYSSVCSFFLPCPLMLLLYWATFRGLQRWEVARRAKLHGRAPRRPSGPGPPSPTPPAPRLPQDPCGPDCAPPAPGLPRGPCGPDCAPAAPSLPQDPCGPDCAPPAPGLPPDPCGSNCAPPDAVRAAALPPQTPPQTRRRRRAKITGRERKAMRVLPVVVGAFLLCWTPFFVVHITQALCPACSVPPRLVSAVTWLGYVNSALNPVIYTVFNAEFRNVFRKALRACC

adenylate cyclase = experiment: Forskolin-induced cAMP response in GNS; type: cell-based, human; conditions: G362 cells, forskolin 30 µM
How it was run: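 G362 GNS cells were stimulated with forskolin (30 µM) to activate adenylate cyclase. Forskolin was given alone or after pretreatment with a DRD4-selective agonist (30 µM). cAMP level was expressed as fold change versus control; n = 3, mean ± SEM.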

G481 = experiment: Combination index with TMZ; type: cell-based, human; conditions: in combination with TMZ
How it was run: (§1)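 Patient-derived glioblastoma stem cell (GNS) cultures were exposed to temozolomide combined with a test compound (DRD4 antagonist). The combination index (CI) was calculated and plotted against fraction affected (Fa) to judge the interaction.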

G362 = experiment: Combination index with TMZ; type: cell-based, human; conditions: in combination with TMZ
How it was run: as §1

GNS (G362 and G411) = experiment: LC3B+ puncta immunofluorescence; type: cell-based, human; conditions: 48 hr; L-741,742 10 µM, PNU 96415E 25 µM
How it was run: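 Adherent, serum-free GNS cultures (G362, G411) were exposed for 48 hr to test compounds (DRD4 antagonists) at 10 µM or 25 µM, or DMSO. LC3B was immunostained, and cells with large LC3B+ puncta were counted (>200 cells per group). Results are the fraction of cells; n = 3, mean ± SEM, unpaired one-tailed t test.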

[2] = test system: subcutaneous implanted tumor (G362); experiment: Subcutaneous GNS xenograft in NSG mice; type: in vivo, mouse; conditions: 20 mg/kg intraperitoneally; for reduction of average tumor weight at the endpoint: 5 days on, 2 days off, vs vehicle
[3] = test system: G362 cells injected intracranially; experiment: Intracranial G362 xenograft survival in NSG mice; type: in vivo, mouse
GNS (G411 and G362) = experiment: Flow cytometric cell-cycle analysis of DNA content; type: cell-based, human
How it was run: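 GNS lines G411 and G362 were grown as adherent monolayers in serum-free medium. They were exposed to test compounds (DRD4 antagonists) at 10 µM or 25 µM, alongside DMSO control, for 48 hr. DNA-content cell-cycle distribution was then analysed.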

[4] = test system: normal human NS lines (hf5205 and hf6539); experiment: Neuronal differentiation of normal NS; type: cell-based; conditions: with sequential withdrawal of EGF and FGF; VGlut1 expression
[5] = test system: non-NS control cells (BJ, Daoy, U-2 OS, C8-D1A); experiment: Proliferation assay in non-NS control cell lines; type: cell-based; conditions: highest concentration tested 50 µM
GNS, NS and BJ lines = experiment: Primary screen of neuroactive compounds, growth inhibition; type: cell-based, human; conditions: 5 µM, 5 days; hit = greater than 20% growth inhibition vs DMSO
How it was run: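 A 680-compound neuroactive library was screened at 5 µM for 5 days against three human GNS lines, two neural stem cell (NS) lines and BJ fibroblasts. GNS and NS lines were grown as adherent serum-free monolayers. Growth inhibition was calculated relative to DMSO control; a primary hit caused >20% inhibition.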

CCC(Oc1ccc(Cl)cc1)C(=O)OC1CC2CCC(C1)N2C (racemic) [(±)-tropanyl-2-(4-chlorophenoxy)butanoate]
selectivity toward GNS and NS compared with fibroblasts [1]: more than 8 fold

Cc1cccc(NC(=O)CN2CCC(c3ccccn3)CC2)c1 [A412997]
block of forskolin-induced cAMP response (DRD4 receptor): 31.3%

C=C[C@@]1(C)CC(=O)[C@]2(O)[C@@]3(C)[C@@H](O)CCC(C)(C)[C@@H]3[C@H](O)[C@H](OC(C)=O)[C@@]2(C)O1 [Forskolin, forskolin]
increase in cAMP concentration (adenylate cyclase): 2.1 fold

Cc1c(C2CCN(CCc3ccccc3)CC2)noc1-c1ccc(Cl)cc1 [L-741,742]
selectivity against GNS compared with NS [1]: 8 fold
selectivity toward GNS and NS compared with fibroblasts [1]: more than 8 fold
IC50 [1]: 1.5 to 6.2 µM
lowest combination index (CI) value (G481): 0.28
lowest combination index (CI) value (G362): 0.29
cells showing large LC3B+ puncta (GNS (G362 and G411)): more than 50%
tumor volume growth vs vehicle control [2]: much slower growth
reduction of average tumor weight at the endpoint [2]: 40.9%
survival over control ([3]; 25 mg/kg alone, treatment from 1 week after engraftment): modest but significant benefit in survival
survival compared with TMZ alone ([3]; 25 mg/kg combined with TMZ (25 or 12.5 mg/kg gavage)): significantly improved survival
cell-cycle effect (GNS (G411 and G362)): G0/G1 arrest
neuronal differentiation of NS [4]: dramatically enhanced neuronal differentiation

Clc1ccc(N2CCN(Cc3c[nH]c4ncccc34)CC2)cc1 [L-745,870]
IC50 [1]: 3.1 to 6.2 µM

Nc1ccc(CCN2CCN(c3cccc(C(F)(F)F)c3)CC2)cc1 [LY-165,163]
selectivity toward GNS and NS compared with fibroblasts [1]: more than 8 fold

CN1[C@@H]2CC[C@H]1C[C@@H](OC(=O)c1cc(Cl)cc(Cl)c1)C2 [MDL-72222]
selectivity toward GNS and NS compared with fibroblasts [1]: more than 8 fold

CCN(CC)CCOc1ccc(Cc2ccccc2)cc1 [N,N-diethyl-2-(4-(phenylmethyl)phenoxy) ethanamine]
selectivity toward GNS and NS compared with fibroblasts [1]: more than 8 fold

O=C(NOC[C@H](O)CO)c1ccc(F)c(F)c1Nc1ccc(I)cc1F [PD 0325901]
cell-cycle effect (GNS (G411 and G362)): G0/G1 arrest

Cl.Cl.Fc1ccc(N2CCN(CCC3OCCc4ccccc43)CC2)cc1 (stereo not shown) [PNU 96415E]
selectivity against GNS compared with NS [1]: 8 fold
selectivity toward GNS and NS compared with fibroblasts [1]: more than 8 fold
IC50 [1]: 6.25 µM
sensitivity of non-NS control cells [5]: not sensitive even at the highest concentration tested
lowest combination index (CI) value (G481): 0.32
lowest combination index (CI) value (G362): 0.56
cells showing large LC3B+ puncta (GNS (G362 and G411)): more than 50%
tumor volume growth vs vehicle control [2]: much slower growth
reduction of average tumor weight at the endpoint [2]: 44.3%
cell-cycle effect (GNS (G411 and G362)): G0/G1 arrest

CCN(CC)CCCC(C)Nc1ccnc2cc(Cl)ccc12 (stereo not shown) [chloroquine]
cell-cycle effect (GNS (G411 and G362)): G0/G1 arrest

CC(C(O)c1ccc(O)cc1)N1CCC(Cc2ccccc2)CC1.CC(C(O)c1ccc(O)cc1)N1CCC(Cc2ccccc2)CC1.O=C(O)C(O)C(O)C(=O)O (stereo not shown) [ifenprodil tartrate]
selectivity against GNS compared with NS [1]: 8 fold
selectivity toward GNS and NS compared with fibroblasts [1]: more than 8 fold

CSc1ccc2c(c1)N(CCC1CCCCN1C)c1ccccc1S2 (stereo not shown) [thioridazine]
primary screen result (GNS, NS and BJ lines): hits

CN1CCN(CCCN2c3ccccc3Sc3ccc(C(F)(F)F)cc32)CC1 [trifluoperazine]
primary screen result (GNS, NS and BJ lines): hits

Cc1cc(C)cc(C(=O)OC2CC3CCC(C2)N3C)c1 (stereo not shown) [tropanyl 3,5-dimethylbenzoate]
selectivity toward GNS and NS compared with fibroblasts [1]: more than 8 fold

PD 168568
IC50 [1]: 25 to 50 µM
